Test results taken from ChEMBL document CHEMBL1833883, “Synthesis and antiangiogenic activity of new silybin galloyl esters” (J Med Chem, 2011).
In brackets after ≈: the same amount, converted by molar mass. Activity calls are given as the source filed them. The rule behind the calls is not given here.

Tests used:
HUVEC [1] = assay: Antiangiogenic activity in HUVEC assessed as inhibition of tube formation at 20 uM after 6 hrs by Matrigel assay relative to control; assay type: functional; details: Homo sapiens
Procedure, shortened: (§1)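 Roughly 1 × 10⁴ HUVECs plated in EGM on polymerized Matrigel (9 mg/mL), with or without compound; 2-methoxyestradiol 10 μM as positive control. Three images per well taken at 40× magnification. Tube formation scored in a field of about 100 cells as (sprouting×1 + connected×2 + polygons×3)/total cells, and expressed as % of untreated control; p < 0.05 versus control.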

HUVEC [2] = assay: Antiangiogenic activity in HUVEC assessed as inhibition of tube formation at 30 uM after 6 hrs by Matrigel assay relative to control; assay type: functional; details: Homo sapiens; procedure, shortened: as §1
HUVEC [3] = assay: Cytotoxicity against HUVEC assessed as cell viability after 16 hrs by MTT assay; assay type: cell-based; details: Homo sapiens
Procedure, shortened: (§2)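 Confluent HUVECs on gelatin-coated wells treated with serial dilutions of compound in fresh EGM for 16 h (overnight, 16–20 h). MTT added in medium at 1 mg/mL, 3 h at 37 °C; formazan dissolved in 1% NH₃/DMSO and absorbance read at 540 nm. IC50 reported as mean ± SD of three independent experiments, each run in triplicate.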

HUVEC [4] = assay: Cytotoxicity against HUVEC by LDH release assay; assay type: cell-based; details: human
Procedure, shortened: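 Confluent HUVECs on gelatin-coated wells exposed overnight (16–20 h) to serial dilutions of compound in fresh EGM. Culture medium then sampled to measure LDH leakage.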

HUVEC [5] = assay: Antiproliferative activity against HUVEC assessed as inhibition of cell growth after 3 days by MTT assay; assay type: functional, cell-based; details: Homo sapiens, 72 h
Procedure, shortened: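 4 × 10³ HUVECs incubated with serial dilutions of compound for 3 days. MTT (5 mg/mL, 10 μL) added and incubated 3 h at 37 °C; formazan dissolved in 1% NH₃ in DMSO and read at 540 nm. IC50 reported as mean ± SD of three independent experiments, each run in triplicate.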

HUVEC [6] = assay: Antiangiogenic activity in HUVEC assessed as inhibition of cell migration after 16 to 20 hrs by wound healing migration assay; assay type: functional; details: Homo sapiens
Procedure, shortened: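 HUVECs (passages 2–6, isolated from umbilical cord by collagenase digestion, grown in EGM) as confluent monolayers; one 1-mm cell-free line scratched per well, cells washed twice with PBS, then given fresh EGM with or without compound. Wound photographed at time zero and after overnight (16–20 h) incubation at 37 °C. Minimal inhibitory concentration taken from reoccupation of the wound space.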

HUVEC [7] = assay: Antiangiogenic activity in HUVEC assessed as inhibition of tube formation after 24 hrs by Matrigel assay; assay type: functional; details: Homo sapiens
Procedure, shortened: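 Matrigel (9 mg/mL) polymerized at 37 °C for at least 30 min. About 1 × 10⁴ HUVECs seeded in EGM with or without compound; 2-methoxyestradiol 10 μM as positive control. After 24 h, the minimal inhibitory concentration was taken as the lowest concentration at which no tubular structures formed.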

HUVEC [8] = assay: Antiangiogenic activity in HUVEC assessed as inhibition of tube formation at 10 uM after 6 hrs by Matrigel assay; assay type: functional, cell-based; details: Homo sapiens; procedure, shortened: as §1
HUVEC [9] = assay: Antiangiogenic activity in HUVEC assessed as inhibition of tube formation at 75 uM after 6 hrs by Matrigel assay; assay type: functional, cell-based; details: Homo sapiens
HUVEC [10] = assay: Antiangiogenic activity in HUVEC assessed as inhibition of tube formation at 10 uM after 6 hrs by Matrigel assay relative to control; assay type: functional; details: Homo sapiens; procedure, shortened: as §1
HUVEC [11] = assay: Antiangiogenic activity in HUVEC assessed as inhibition of tube formation after 6 hrs by Matrigel assay relative to control; assay type: functional, cell-based; details: Homo sapiens; procedure, shortened: as §1
[12] = Cytotoxicity against HUVEC assessed as cell viability at concentration higher than IC50 after 16 hrs by MTT assay; assay type: cell-based; details: human, HUVEC cells; read-out: Activity; procedure, shortened: as §2
[13] = Cytotoxicity against HUVEC assessed as cell viability at 100 uM after 16 hrs by MTT assay; assay type: cell-based; details: human, HUVEC cells; read-out: Activity; procedure, shortened: as §2
HUVEC [14] = assay: Antiangiogenic activity in HUVEC assessed as inhibition of tube formation at 50 uM after 6 hrs by Matrigel assay; assay type: functional, cell-based; details: Homo sapiens
HUVEC [15] = assay: Antiangiogenic activity in HUVEC assessed as inhibition of tube formation up to 75 uM after 6 hrs by Matrigel assay; assay type: functional, cell-based; details: Homo sapiens; procedure, shortened: as §1

SMILES	inhibition at 20 µM (HUVEC [1])	inhibition at 30 µM (HUVEC [2])	IC50 (HUVEC [3])	Activity (HUVEC [4])	IC50 (HUVEC [5])	MIC (HUVEC [6])	MIC (HUVEC [7])	inhibition (HUVEC [8])	inhibition (HUVEC [9])	inhibition at 10 µM (HUVEC [10])	inhibition (HUVEC [11])	viability at 16 h [12]	viability at 16 h, 100 µM [13]	inhibition (HUVEC [14])	inhibition (HUVEC [15])
COc1cc(C2Oc3cc([C@H]4Oc5cc(O)cc(O)c5C(=O)[C@@H]4O)ccc3OC2CO)ccc1OC(=O)c1cc(O)c(O)c(O)c1 (some centres undefined)	94.5%	49.5%	35.4 µM	Non-toxic	10.3 µM	20 µM (≈ 12.7 µg/mL)	60 µM (≈ 38.1 µg/mL)								
COc1cc2c(cc1O)CC[C@@H]1[C@@H]2CC[C@]2(C)[C@@H](O)CC[C@@H]12								Active							
COc1cc([C@@H]2Oc3cc([C@H]4Oc5cc(O)cc(O)c5C(=O)[C@@H]4O)ccc3O[C@H]2CO)ccc1O [SILYBIN B]			60.5 µM	Non-toxic	6.49 µM										
COc1cc(C2Oc3cc([C@H]4Oc5cc(O)cc(O)c5C(=O)[C@@H]4O)ccc3OC2COC(=O)c2cc(O)c(O)c(O)c2)ccc1O (some centres undefined)			55 µM	Non-toxic	11.6 µM	20 µM (≈ 12.7 µg/mL)	75 µM (≈ 47.6 µg/mL)								
COc1cc(C2Oc3cc([C@H]4Oc5cc(O)cc(O)c5C(=O)[C@@H]4O)ccc3OC2CO)ccc1O (mixture of isomers) [SILIBININ]			72.6 µM	Non-toxic	9.99 µM	50 µM	75 µM		Active						
COc1cc([C@H]2Oc3cc([C@H]4Oc5cc(O)cc(O)c5C(=O)[C@@H]4O)ccc3O[C@@H]2CO)ccc1O [SILYBIN A]			62.3 µM	Non-toxic	8.83 µM										
COc1cc([C@H]2Oc3cc([C@H]4Oc5cc(OC(=O)c6cc(O)c(O)c(O)c6)cc(O)c5C(=O)[C@@H]4O)ccc3O[C@@H]2CO)ccc1O			17.1 µM	Non-toxic	6.06 µM	10 µM (≈ 6.35 µg/mL)				79.9%	Dose-dependent effect	50%	40%	Active	
COc1cc(C2Oc3cc([C@H]4Oc5cc(O)cc(O)c5C(=O)[C@@H]4OC(=O)c4cc(O)c(O)c(O)c4)ccc3OC2CO)ccc1O (some centres undefined)			65 µM	Non-toxic	12.3 µM	50 µM (≈ 31.7 µg/mL)	75 µM (≈ 47.6 µg/mL)								inactive
COc1cc([C@@H]2Oc3cc([C@H]4Oc5cc(OC(=O)c6cc(O)c(O)c(O)c6)cc(O)c5C(=O)[C@@H]4O)ccc3O[C@H]2CO)ccc1O			7.85 µM	Non-toxic	4.29 µM	10 µM (≈ 6.35 µg/mL)				79.9%	Dose-dependent effect	50%	40%	Active	
COc1cc(C2Oc3cc([C@H]4Oc5cc(OC(=O)c6cc(O)c(O)c(O)c6)cc(O)c5C(=O)[C@@H]4O)ccc3OC2CO)ccc1O (some centres undefined)			9.21 µM	Non-toxic	4.75 µM	10 µM (≈ 6.35 µg/mL)	25 µM (≈ 15.9 µg/mL)			79.9%	Dose-dependent effect	50%	40%	Active	
